One data set relates to MCF7. Kind of data set: Cytotoxicity against human MCF7 cells after 96 hrs by microtiter assay. Type of data set: functional, cell-based. To be noted: MCF7, 96 h. A digest of the protocol:
(§1)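 DSMZ cell lines in RPMI 1640 with 10% FCS. DMF stocks diluted 1000-fold into medium. Continuous exposure 96 h at 37 °C, 5% CO2. Adherent cells stained with crystal violet. IC50 (50% growth inhibition vs untreated control) obtained by least-squares fitting of dose–response curves, averaging 2–5 independent determinations.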

The nature of data set [1]: Cytotoxicity against human KYSE520 cells after 96 hrs by microtiter assay. Type of data set: functional, cell-based. To be noted: KYSE-520, 96 h. A digest of the protocol: as §1
The subject of the next data set is RT-4. Kind of data set: Cytotoxicity against human RT4 cells after 96 hrs by microtiter assay. In kind it is functional, cell-based. To be noted: RT-4, 96 h. A digest of the protocol: as §1
The next data set deals with 5637. Kind of data set: Cytotoxicity against human 5637 cells after 96 hrs by microtiter assay. To be noted: Homo sapiens, 5637, 96 h. Type of data set: functional, cell-based. A digest of the protocol:
as §1

Data set [2] can be described thus: Cytotoxicity against human LCLC-103H cells after 96 hrs by microtiter assay. In kind it is functional, cell-based. A digest of the protocol: as §1
For a further data set, the system named is A-427. Kind of data set: Cytotoxicity against human A427 cells after 96 hrs by microtiter assay. Type of data set: functional, cell-based. To be noted: A-427, 96 h. A digest of the protocol:
as §1

The test system of the next data set is YAPC. Nature of the data set: Cytotoxicity against human YAPC cells after 96 hrs by microtiter assay. Type of data set: functional, cell-based. A digest of the protocol:
as §1

The test system of another data set is DAN-G. Kind of data set: Cytotoxicity against human DAN-G cells after 96 hrs by microtiter assay. In kind it is functional, cell-based. A digest of the protocol: as §1
The subject of the next data set is SISO. Nature of the data set: Cytotoxicity against human SISO cells after 96 hrs by microtiter assay. Type of data set: functional, cell-based. A digest of the protocol:
as §1

The nature of data set [3]: Cytotoxicity against human KYSE70 cells after 96 hrs by microtiter assay. Type of data set: functional, cell-based. The settings on record: KYSE-70, 96 h. A digest of the protocol: as §1
The subject of the next data set is KYSE-510. Kind of data set: Cytotoxicity against human KYSE510 cells after 96 hrs by microtiter assay. Type of data set: functional, cell-based. To be noted: KYSE-510, 96 h. A digest of the protocol:
as §1

The subject of another data set is RT-112. Kind of data set: Cytotoxicity against human RT112 cells after 96 hrs by microtiter assay. In kind it is functional, cell-based. The settings on record: RT-112, 96 h. A digest of the protocol: as §1
Data set [4] is described as follows: Aqueous solubility in phosphate buffered saline at pH 7.4 after 24 hrs. In kind it is physicochemical. A digest of the protocol: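 Solid added in excess to Dulbecco's PBS, pH 7.4, and stirred in the dark 24 h at room temperature. Suspension filtered through a 0.22 filter. Filtrate absorbance read at each compound's λmax, and dissolved concentration calculated from the extinction coefficient at that wavelength.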

In ChEMBL document CHEMBL1156706, “Structure-activity relationships of novel heteroaryl-acrylonitriles as cytotoxic and antibacterial agents” (Eur J Med Chem, 2008) one finds IC50 and solubility data, which are given here for 17 compounds.

Values after ≈ are worked out from the molar mass of the structure shown.

As for `N#C/C(=C\c1csc(Br)c1)c1nc2ccccc2[nH]1`, the IC50 (usually the concentration at which inhibition is half-maximal) in the data set on MCF7 is more than 40 µM; in [1] it was more than 40 µM; in the data set on RT-4 it was more than 40 µM; in the data set on 5637, more than 40 µM; in data set [2], 22.8 µM; with A-427, more than 40 µM. In addition, the IC50 (with YAPC; with DAN-G; with SISO; in data set [3]; in the data set on KYSE-510; with RT-112) was more than 40 µM in each case.
As for `S=P(N1CC1)(N1CC1)N1CC1` [THIOTEPA], the IC50 in the data set on MCF7 came to 3.23 µM; in data set [1], 6.44 µM; in the data set with RT-4, 18.3 µM; in the data set with 5637, 2 µM; in data set [2], 6.97 µM; in the data set with A-427 it was 1.58 µM. In addition, the IC50 came out at 2.66 µM in the data set on YAPC; 1.66 µM with DAN-G; 1.4 µM with SISO; 5.4 µM in data set [3]; 4.31 µM with KYSE-510; 3.4 µM with RT-112.
On to `N[C@@H](Cc1ccc(N(CCCl)CCCl)cc1)C(=O)O` [MELPHALAN], for which the IC50 in the data set on MCF7 came out at 3.71 µM; in data set [1] it was 10.5 µM; in the data set on RT-4, 14.2 µM; with 5637, 0.31 µM; in data set [2] it was 4 µM; in the data set with A-427, 5.13 µM. Also, the IC50 with YAPC came to 5.95 µM; with DAN-G it was 2.65 µM; with SISO, 1 µM; in data set [3], 16.2 µM; in the data set on KYSE-510, 8.18 µM; in the data set with RT-112 it was 4.69 µM.
`N#C/C(=C\c1ccncc1)c1nc2ccccc2[nH]1`: the IC50 in the data set with MCF7 is more than 40 µM; in data set [1], more than 40 µM; with RT-4, 40.1 µM; in the data set with 5637, 31.2 µM; in data set [2], 19.7 µM; in the data set with A-427, 26.2 µM. Also, the IC50 was more than 40 µM in the data set with YAPC; more than 40 µM in the data set on DAN-G; more than 40 µM with SISO; 37.1 µM in [3]; more than 40 µM in the data set on KYSE-510; 30.7 µM in the data set on RT-112.
Turning to `N#C/C(=C\c1ccccn1)c1nc2ccccc2s1`, the IC50 with MCF7 turned out to be 4.34 µM; in data set [1] it was 9.18 µM; in the data set with RT-4, 9.69 µM; with 5637, 6.65 µM; in data set [2], 7.8 µM; in the data set with A-427, 6.05 µM. The IC50 with YAPC came out at 8.27 µM; in the data set on DAN-G, 6.47 µM; in the data set with SISO, 5.69 µM; in [3] it was 7.28 µM; in the data set with KYSE-510, 13 µM; in the data set on RT-112, 8.19 µM. Moreover, the solubility (in general, how much of the substance goes into solution per volume) at 24 h in data set [4] came to 2 µM (≈ 0.527 µg/mL).
For the compound `O=C(Cn1cnc2ccccc21)NC(O)c1ccc([N+](=O)[O-])s1` (stereo unspecified), the IC50 was determined as 13.1 µM in the data set with MCF7; 24.2 µM in data set [1]; 2.96 µM in the data set on RT-4; 33.7 µM in the data set with 5637; 7.46 µM in data set [2]; 228 µM in the data set with A-427. For the same compound, the IC50 in the data set with YAPC turned out to be 22.4 µM; with DAN-G, 9.6 µM; in the data set with SISO, 11.7 µM; in [3], 57.4 µM; in the data set on KYSE-510 it was 140 µM; in the data set with RT-112 it was 13.7 µM.
With `N#C/C(=C\c1cccnc1)c1nc2ccccc2[nH]1`, the IC50 with MCF7 turned out to be 3.15 µM; in [1], 5.13 µM; with RT-4, 3.47 µM; in the data set on 5637, 1.79 µM; in data set [2], 1.97 µM; in the data set with A-427, 3.29 µM. The IC50 turned out to be 4.92 µM in the data set with YAPC; 3.27 µM in the data set on DAN-G; 3.02 µM with SISO; 4.25 µM in [3]; 3.92 µM in the data set on KYSE-510; 3.5 µM in the data set on RT-112.
Regarding `COc1ccc(/C=C(\C#N)c2nc3ccccc3[nH]2)s1`, the IC50 came to 13.2 µM with MCF7; 20.5 µM in data set [1]; 21.2 µM in the data set with RT-4; 31.9 µM in the data set with 5637; 5.24 µM in data set [2]; 7.19 µM with A-427. Also, the IC50 is more than 40 µM in the data set with YAPC; 13.8 µM in the data set on DAN-G; 36.8 µM with SISO; 12.2 µM in data set [3]; 12 µM with KYSE-510; 14.7 µM in the data set with RT-112.
As for `N#C/C(=C\c1ccccn1)c1nc2ccccc2o1`, the IC50 (in the data set on RT-4; with 5637; in data set [2]) was more than 20 µM in each case. The compound also displayed a solubility at 24 h in [4] of 23 µM (≈ 5.69 µg/mL).
As for `O=C1CN(/N=C/c2ccc([N+](=O)[O-])o2)C(=O)N1` [NITROFURANTOIN], the IC50 in the data set with MCF7 worked out at 4.44 µM; in the data set on RT-4, 7 µM; in the data set on 5637, 21.3 µM; in data set [2], 2.34 µM; with A-427 it was 1.86 µM; with DAN-G it was 6.74 µM. In addition, the results for the IC50 (in the data set on SISO; in data set [3]; with KYSE-510) were 7.27 µM, 22.8 µM and 29 µM, respectively.
For `O=C(Cn1cnc2ccccc21)NC(O)c1ccc([N+](=O)[O-])o1` (stereo unspecified), the IC50 in the data set with MCF7 was determined as 5.37 µM; in data set [1] it was 5.14 µM; in the data set on RT-4 it was 31.2 µM; with 5637 it was 5.91 µM; in data set [2], 1.78 µM; with A-427, 5.9 µM. The IC50 is 5.66 µM with YAPC; 4.18 µM in the data set with DAN-G; 3.22 µM in the data set with SISO; 5.57 µM in [3]; 9.49 µM in the data set with KYSE-510; 3.9 µM with RT-112.
`N#C/C(=C\c1ccsc1)c1nc2ccccc2[nH]1`: the IC50 in the data set on MCF7 was 14.4 µM; in data set [1], 14.6 µM; in the data set on RT-4, 7.82 µM; with 5637 it was 14.1 µM; in data set [2], 3.75 µM; in the data set with A-427, 6.39 µM. In addition, the IC50 in the data set with YAPC turned out to be 28.9 µM; in the data set on DAN-G, 15.7 µM; with SISO, 23.8 µM; in data set [3], 16 µM; with KYSE-510 it was 23 µM; in the data set with RT-112 it was 13.3 µM.
Consider `N#C/C(=C\c1ccccn1)c1nc2cccnc2[nH]1`, for which the IC50 with MCF7 turned out to be 8.28 µM; in data set [1], 7.98 µM; with RT-4, 10 µM; in the data set with 5637, 3.9 µM; in [2], 7.37 µM; with A-427 it was 5.15 µM. The IC50 in the data set with YAPC is 8.89 µM; with DAN-G, 7.97 µM; in the data set with SISO, 5.53 µM; in data set [3], 8.14 µM; in the data set with KYSE-510 it was 13.9 µM; with RT-112 it was 8.18 µM. This compound displayed a solubility at 24 h in data set [4] of 28 µM (≈ 6.92 µg/mL).
Regarding `N#C/C(=C\c1ccc([N+](=O)[O-])cc1)n1cnc2ccccc21`, the IC50 amounted to 2.47 µM with MCF7; 1.92 µM in data set [1]; 2.56 µM with RT-4; 2.2 µM in the data set on 5637; 1.71 µM in data set [2]; 1.7 µM in the data set on A-427. The IC50 with YAPC amounted to 2.43 µM; with DAN-G it was 1.53 µM; with SISO, 4.34 µM; in [3] it was 2.63 µM; in the data set on KYSE-510, 2.41 µM; in the data set on RT-112, 2.2 µM.
For the compound `Cc1cc2nc(/C(C#N)=C/c3ccc([N+](=O)[O-])s3)[nH]c2cc1C`, the IC50 in the data set with MCF7 was found to be 0.13 µM; in data set [1], 0.06 µM; with RT-4, 0.14 µM; in the data set with 5637 it was 0.05 µM; in data set [2] it was 0.03 µM; in the data set on A-427 it was 0.02 µM. The half-maximal inhibitory concentration (IC50) in the data set on YAPC came to 0.04 µM; with DAN-G, 0.2 µM; in the data set with SISO it was 0.1 µM; in [3], 0.05 µM; in the data set on KYSE-510, 0.12 µM; in the data set on RT-112, 0.12 µM.
As to `N#C/C(=C\c1ccc([N+](=O)[O-])o1)c1nc2cccnc2[nH]1`, the IC50 in the data set with MCF7 was found to be 1.39 µM; in data set [1], 1.58 µM; in the data set on RT-4 it was 1.76 µM; in the data set on 5637, 1.08 µM; in data set [2], 0.41 µM; with A-427, 0.75 µM. Moreover, the IC50 in the data set with YAPC was determined as 1.02 µM; with DAN-G it was 1.81 µM; in the data set with SISO, 0.72 µM; in data set [3], 1.33 µM; with KYSE-510 it was 5.46 µM; with RT-112, 1.11 µM. Besides, the solubility at 24 h in data set [4] turned out to be 1.4 µM (≈ 0.394 µg/mL).
Take `N#C/C(=C\c1cccc([N+](=O)[O-])c1)n1cnc2ccccc21`: the half-inhibitory concentration (IC50) in the data set with MCF7 stood at 2.61 µM; in data set [1], 2.3 µM; in the data set on RT-4 it was 4.02 µM; in the data set on 5637, 4.01 µM; in data set [2], 3.48 µM; with A-427 it was 2.86 µM. Further, the IC50 in the data set with YAPC was 3.39 µM; with DAN-G it was 2.26 µM; in the data set on SISO, 6.57 µM; in data set [3] it was 4.06 µM; in the data set with KYSE-510, 3.09 µM; in the data set on RT-112, 4.16 µM.
